Results taken from ChEMBL document CHEMBL3853270, “Influence of Birch Bark Triterpenes on Keratinocytes and Fibroblasts from Diabetic and Nondiabetic Donors” (2016).
Activity calls are given as the source filed them. The calls are words filed in the database; no cut-off is given here.

Columns and labels:
Assay type in all cases: functional
Keratinocyte [1] = assay: Effect on ECM related gene expression in non-diabetic adult human primary keratinocytes assessed as FBN1 mRNA levels at 1.96 uM after 6 hrs by qPCR analysis
In short: (§1)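 Primary keratinocytes from nondiabetic young and adult and diabetic adult donors; 400 000 cells per sample, 6 h exposure at 1.96 or 9.81 μM. RNA extracted and read on a high-throughput qPCR chip. Results are fold change versus 0.1% DMSO solvent control from 5−7 independent experiments over two donors per group, SD, one-way ANOVA with Bonferroni post-test.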

Keratinocyte [2] = assay: Effect on antiinflammatory related gene expression in non-diabetic adult human primary keratinocytes assessed as NFKBIA mRNA levels at 1.96 uM after 6 hrs by qPCR analysis; in short: as §1
Keratinocyte [3] = assay: Effect on antiinflammatory related gene expression in diabetic adult human primary keratinocytes assessed as NFKBIA mRNA levels at 1.96 uM after 6 hrs by qPCR analysis; in short: as §1
Keratinocyte [4] = assay: Effect on growth factor related gene expression in diabetic adult human primary keratinocytes assessed as GDF15 mRNA levels at 1.96 uM after 6 hrs by qPCR analysis
In short: (§2)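 Primary human keratinocytes (nondiabetic young or adult, diabetic adult donors) were exposed to compound for 6 h, with 0.1% DMSO as solvent control. Total RNA came from 400 000 cells per sample and was assayed on a Fluidigm Biomark high-throughput qPCR chip. Results are fold change vs solvent control, from 2−4 independent experiments on two donors per group, with SD. Groups were compared by one-way ANOVA with Bonferroni post-test.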

Keratinocyte [5] = assay: Effect on growth factor related gene expression in diabetic adult human primary keratinocytes assessed as VEGFA mRNA levels at 1.96 uM after 6 hrs by qPCR analysis; in short: as §2
Keratinocyte [6] = assay: Effect on chemokines related gene expression in non-diabetic adult human primary keratinocytes assessed as CXCL10 mRNA levels at 9.81 uM after 6 hrs by qPCR analysis
Keratinocyte [7] = assay: Effect on chemokines related gene expression in non-diabetic adult human primary keratinocytes assessed as IL8 mRNA levels at 9.81 uM after 6 hrs by qPCR analysis
Keratinocyte [8] = assay: Effect on growth factor related gene expression in non-diabetic adult human primary keratinocytes assessed as VEGFA mRNA levels at 9.81 uM after 6 hrs by qPCR analysis; in short: as §2
Keratinocyte [9] = assay: Effect on MMP1 mRNA expression levels in non-diabetic adult human primary keratinocytes at 9.81 uM after 6 hrs by qPCR analysis; in short: as §1
Keratinocyte [10] = assay: Effect on pro-inflammatory related gene expression in diabetic adult human primary keratinocytes assessed as PTGS2 mRNA levels at 9.81 uM after 6 hrs by qPCR analysis
Fibroblast [11] = assay: Effect on antiinflammatory related gene expression in non-diabetic young human primary fibroblasts assessed as NFKBIA mRNA levels at 1.96 uM after 6 hrs by qPCR analysis
In short: (§3)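 Primary dermal fibroblasts from one nondiabetic young, one nondiabetic adult and one diabetic adult donor; 320 000 cells per sample, 6 h at 1.96 or 9.81 μM. RNA measured on a high-throughput qPCR chip. Fold change versus 0.1% DMSO control, four independent experiments, SD, one-way ANOVA with Bonferroni post-test.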

Fibroblast [12] = assay: Effect on transcription factor related gene expression in non-diabetic young human primary fibroblasts assessed as JUN mRNA levels at 1.96 uM after 6 hrs by qPCR analysis
Fibroblast [13] = assay: Effect on growth factor related gene expression in non-diabetic adult human primary fibroblasts assessed as VEGFA mRNA levels at 1.96 uM after 6 hrs by qPCR analysis
In short: (§4)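 Primary human dermal fibroblasts (young or adult nondiabetic, adult diabetic donor) were treated for 6 h against a 0.1% DMSO solvent control. RNA from 320 000 cells per sample was measured by Fluidigm Biomark high-throughput qPCR. Values are fold change relative to solvent control, from four independent experiments, with SD. One-way ANOVA with Bonferroni post-test was applied.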

Fibroblast [14] = assay: Effect on pro-inflammatory related gene expression in diabetic adult human primary fibroblasts assessed as PTGS2 mRNA levels at 1.96 uM after 6 hrs by qPCR analysis
Fibroblast [15] = assay: Effect on pro-inflammatory related gene expression in diabetic adult human primary fibroblasts assessed as IL1R1 mRNA levels at 1.96 uM after 6 hrs by qPCR analysis; in short: as §4
Fibroblast [16] = assay: Effect on pro-inflammatory related gene expression in diabetic adult human primary fibroblasts assessed as IL6 mRNA levels at 1.96 uM after 6 hrs by qPCR analysis; in short: as §4
Fibroblast [17] = assay: Effect on transcription factor related gene expression in diabetic adult human primary fibroblasts assessed as JUN mRNA levels at 1.96 uM after 6 hrs by qPCR analysis
Fibroblast [18] = assay: Effect on pro-inflammatory related gene expression in non-diabetic young human primary fibroblasts assessed as IL1R1 mRNA levels at 9.81 uM after 6 hrs by qPCR analysis
Fibroblast [19] = assay: Effect on MMP1 mRNA expression levels in non-diabetic adult human primary fibroblasts at 9.81 uM after 6 hrs by qPCR analysis; in short: as §3
Fibroblast [20] = assay: Effect on chemokines related gene expression in diabetic adult human primary fibroblasts assessed as CCL2 mRNA levels at 1.96 uM after 6 hrs by qPCR analysis
Fibroblast [21] = assay: Effect on pro-inflammatory related gene expression in diabetic adult human primary fibroblasts assessed as IL1R1 mRNA levels at 9.81 uM after 6 hrs by qPCR analysis; in short: as §4
Fibroblast [22] = assay: Effect on chemokines related gene expression in non-diabetic adult human primary fibroblasts assessed as CCL2 mRNA levels at 1.96 uM after 6 hrs by qPCR analysis
Fibroblast [23] = assay: Effect on transcription factor related gene expression in diabetic adult human primary fibroblasts assessed as JUN mRNA levels at 9.81 uM after 6 hrs by qPCR analysis
Fibroblast [24] = assay: Effect on growth factors related gene expression in non-diabetic young human primary fibroblasts assessed as FGF2 mRNA levels at 1.96 uM after 6 hrs by qPCR analysis; in short: as §4
Fibroblast [25] = assay: Effect on growth factors related gene expression in non-diabetic young human primary fibroblasts assessed as FGF2 mRNA levels at 9.81 uM after 6 hrs by qPCR analysis; in short: as §4
Fibroblast [26] = assay: Effect on adhesion molecules related gene expression in non-diabetic adult human primary fibroblasts assessed as VCAM1 mRNA levels at 9.81 uM after 6 hrs by qPCR analysis
In short: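 Dermal fibroblasts from nondiabetic adult and diabetic adult donors, exposed for 6 h at 1.96 or 9.81 μM. ICAM-1 and VCAM-1 mRNA measured by standard qRT-PCR, n = 3. Fold change versus 0.1% DMSO control, SD, one-way ANOVA with Bonferroni post-test.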

[27] = Effect on wound healing activity in non-diabetic adult human primary keratinocytes assessed as upregulation of MIF protein levels at 1.96 uM after 24 hrs by bead-based suspension array analysis; conditions: Keratinocyte
[28] = Effect on wound healing activity in diabetic adult human primary keratinocytes assessed as upregulation of MIF protein levels at 1.96 uM after 24 hrs by bead-based suspension array analysis; conditions: Keratinocyte
[29] = Effect on wound healing activity in diabetic adult human primary fibroblasts assessed as upregulation of RANTES protein levels at 1.96 uM after 24 hrs by bead-based suspension array analysis; conditions: Fibroblast

C=C(C)[C@@H]1CC[C@]2(CO)CC[C@]3(C)[C@H](CC[C@@H]4[C@@]5(C)CC[C@H](O)C(C)(C)[C@@H]5CC[C@]43C)[C@@H]12 [BETULIN]
fold change (FC) (Keratinocyte [1]): 0.9 | fold change (FC) (Keratinocyte [2]): 1.4 | fold change (FC) (Keratinocyte [3]): 1.2 | fold change (FC) (Keratinocyte [4]): 1.4 | fold change (FC) (Keratinocyte [5]): 1.6 | fold change (FC) (Keratinocyte [6]): 4.3 | fold change (FC) (Keratinocyte [7]): 69.9 | fold change (FC) (Keratinocyte [8]): 1.7 | fold change (FC) (Keratinocyte [9]): 1 | fold change (FC) (Keratinocyte [10]): 2.2 | fold change (FC) (Fibroblast [11]): 2.9 | fold change (FC) (Fibroblast [12]): 1 | fold change (FC) (Fibroblast [13]): 1.4 | fold change (FC) (Fibroblast [14]): 4.1 | fold change (FC) (Fibroblast [15]): 1.7 | fold change (FC) (Fibroblast [16]): 14.9 | fold change (FC) (Fibroblast [17]): 1.3 | fold change (FC) (Fibroblast [18]): 3.9 | fold change (FC) (Fibroblast [19]): 2.3 | fold change (FC) (Fibroblast [20]): 3.7 | fold change (FC) (Fibroblast [21]): 1.9 | fold change (FC) (Fibroblast [22]): 171 | fold change (FC) (Fibroblast [23]): 1.2 | fold change (FC) (Fibroblast [24]): 1.7 | fold change (FC) (Fibroblast [25]): 1.8 | fold change (FC) (Fibroblast [26]): 53.7 | Activity [27]: Active | Activity [28]: Active | Activity [29]: Active
